Screening data from PubChem BioAssay.
An excerpt weighted towards active compounds, which were near 2.2% of everything screened.
CFTR F508del cor: correctors of CFTR F508del function in bronchial epithelial cells; activity (quench increase), % at 7.58 µM; CFBE cells, YFP halide quenching; stimulated with forskolin plus potentiator P3; % fluorescence drop versus neutral controls; hit rate 0.36% among 350,000;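 active = mean added fluorescence quench of at least 8% versus neutral control, with both replicates also reaching 8%; inconclusive = only one of the mean or replicate conditions met; inactive = mean below 8% and not both replicates reaching 8%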;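 also: cells transiently co-express mutant CFTR-F508del with the halide-sensitive YFP; corrector assay measuring rescue of mutant channel to the surface after 24 h compound exposure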
S100A4 MyoIIA: blocks human S100A4 binding to myosin IIA peptide. S100A4/TAMRA-MyoIIA peptide fluorescence polarization. inhibition, % at 10.7 µM. hit rate 0.14% among 360,000. AID 652163;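 active = mean inhibition of at least 70% across replicates, with every replicate also reaching that level; inconclusive = mean inhibition reaches 70% but some replicates fall short; inactive = mean inhibition below 70%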
Target sequence (P26447 whole entry, looked up): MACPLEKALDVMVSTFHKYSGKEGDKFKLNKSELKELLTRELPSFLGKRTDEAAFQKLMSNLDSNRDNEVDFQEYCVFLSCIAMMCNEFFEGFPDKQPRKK
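System – human S100A4 monomer protein, biochemical binding assay · Buffer or medium – Calcium-containing HEPES buffer, pH 7.2 · Timing – 5 min between mix addition and reading · Also added – TAMRA-labelled myosin IIA heavy-chain peptide probe, 5 nM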
FGF22 binding: binders of recombinant human FGF22 by thermal shift | Q9HCT0 | SYPRO orange fluorescence; percent of sucrose octasulfate shift, DMSO zero | activity (Tm shift, normalised), % at 9.99 µM | hit rate 1.5% among 340,000 | AID 651658;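 active = mean Tm shift, scaled 0 neutral to 100 positive control, at about 1.3% or above, every replicate too, limit read from the data; inconclusive = no clear call, values can overlap the other calls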
Target sequence (Q9HCT0 whole entry, looked up): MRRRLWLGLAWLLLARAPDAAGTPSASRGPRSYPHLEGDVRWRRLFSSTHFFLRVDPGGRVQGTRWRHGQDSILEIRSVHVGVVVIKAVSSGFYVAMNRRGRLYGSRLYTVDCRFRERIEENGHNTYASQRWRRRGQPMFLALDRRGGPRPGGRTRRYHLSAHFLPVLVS
dFosB act-1: enhances mouse delta FosB homodimer DNA binding | P13346 | activation, % at 25 µM | hit rate 0.99% among 340,000 | AID 493131 | purified delta FosB, TAMRA-CDK5 oligo fluorescence polarization; percent of positive-control signal above neutral wells;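 active = mean activation above about 17%, with every replicate also reaching it, limit read from the data, passing the limit was not always enough; inconclusive = only one of the two conditions met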
Target sequence (P13346 whole entry, looked up): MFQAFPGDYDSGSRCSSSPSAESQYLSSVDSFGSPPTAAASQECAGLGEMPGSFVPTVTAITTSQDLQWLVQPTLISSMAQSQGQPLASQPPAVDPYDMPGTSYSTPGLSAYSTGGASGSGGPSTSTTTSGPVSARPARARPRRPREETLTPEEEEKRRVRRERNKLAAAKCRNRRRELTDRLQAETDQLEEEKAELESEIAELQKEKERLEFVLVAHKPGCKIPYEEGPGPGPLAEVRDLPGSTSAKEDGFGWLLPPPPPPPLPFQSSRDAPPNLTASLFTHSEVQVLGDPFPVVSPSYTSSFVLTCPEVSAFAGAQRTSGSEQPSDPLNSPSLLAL
dFosB act-2: enhances mouse delta FosB homodimer binding to DNA; shares compounds with dFosB act-1; purified delta FosB, TAMRA-CDK5 oligo fluorescence polarization; normalised: neutral wells 0, positive control 100; activation, % at 24.9 µM; 2,400 tested, under 10 active; AID 588690;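 active = highest replicate activation at or above 34% and every replicate reaching that threshold; inconclusive = meets only one of the two criteria; inactive = meets neither criterion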;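 also: higher polarization means more probe DNA bound by delta FosB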
Hits are given with their value; n = inactive; u = inconclusive; x = no result given; + = active, no number.

SMILES | CFTR F508del cor | S100A4 MyoIIA | FGF22 binding | dFosB act-1 | others
O=C(O)C(Br)CBr (centres undefined) | n | 100 | n | n
O=C(Cc1ccccn1)N1CC2(C1)[C@H](c1ccccc1)[C@@H](CO)N2Cc1ccccn1 | n | n | n | x
COC(=O)[C@@H]1[C@@H](CO)[C@@H]2Cn3c(ccc(C4=CCCC4)c3=O)[C@H]1N2CC1CCCCC1 | n | n | n | x
Cc1ccc2c(c1)C1CN(C)CCC1N2C(=O)c1cn(-c2ccccc2)nc1-c1ccccc1 (centres undefined) | n | n | 1.6 | u
Cc1ccc2c(C)c3ccc4ccccc4c3c[n+]2c1 | 9.2 | n | n | n
CN1CCN(c2ccc([N+](=O)[O-])c3no[n+]([O-])c23)CC1 | 18 | 112 | n | n
COC(=O)[C@H]1[C@H](CO)[C@H]2Cn3c(cccc3=O)[C@@H]1N2CCc1ccccc1 | x | n | n | x
COC(=O)[C@@H]1[C@@H](CO)[C@@H]2Cn3c(ccc(-c4cncnc4)c3=O)[C@H]1N2S(=O)(=O)c1ccccc1C | n | n | n | x
O=C(NCCO)c1nsnc1NCCCl | n | n | 43 | n
CC(=O)N1CCN(Cc2ccc(Cl)nc2)CC1 | n | n | n | n
CCCNC(=O)N1[C@@H]2Cn3c(ccc(-c4ccccc4OC)c3=O)[C@H]1[C@@H](C(=O)OC)[C@@H]2CO | n | n | n | x
CC1=C2C[C@H]3[C@@H](CC=C4C[C@@H](O)CC[C@@]43C)[C@@H]2CC[C@]12O[C@@H]1C[C@H](C)CN[C@@H]1C2C (some centres undefined) | n | n | n | x
Cc1cccc(OP(=O)(Nc2ccc(F)cc2)Oc2cccc(C)c2)c1 | n | n | 43 | n
CCn1c(O)c(C=NCc2ccccc2)c(=O)[nH]c1=S | x | n | n | n
O=C1CNC[C@H]2[C@H](c3ccc(Br)cc3)[C@@H](CO)N12 | n | n | n | x
CCn1c(O)c(C=Nc2ccc(S(N)(=O)=O)cc2)c(=O)[nH]c1=S | x | x | x | 20
COc1cc2c(ccc3c4cc(OC)c(OC)cc4c[n+](C)c23)cc1O | n | n | n | 33
CCOC(=O)[C@]12Cc3ccc(C)cc3[C@H]1N(C1CCCCC1)C(=O)c1cc(OC)ccc12 | 20 | n | n | x
CCn1c(O)c(C=Nc2ccc(S(N)(=O)=O)cc2)c(=O)n(CC)c1=S | x | n | n | 19
C[C@]12CCC(OC(=O)CCC(=O)O)CC1=CCC1C2CC[C@]2(C)C(=O)CCC12 (some centres undefined) | n | n | n | n
O=C1CC=C2C3CC4N(CCC45c4cc(O)c(O)cc4N1C25)CC3=CCBr (centres undefined) | n | n | n | 51
O=C(COC(=O)c1cc(Br)cc(Br)c1O)NC12CC3CC(CC(C3)C1)C2 | n | n | 1.7 | x
O=C(O)[C@H]1[C@H](CO)[C@H]2Cn3c(ccc(-c4ccncc4)c3=O)[C@@H]1N2C(=O)C1CCCCC1 | n | 99 | n | x
O=C1CC=C2C3CC4N(CCC45c4ccccc4N1C25)CC3=CCO (centres undefined) | n | n | n | n
O=C(O)c1ccc(Cl)nc1 | n | n | 43 | n
SMILES | CFTR F508del cor | S100A4 MyoIIA | FGF22 binding | dFosB act-1 | others
CCN(CCCl)c1cc(CN(C)C)cc(NC(=O)c2ccc(C(=O)Nc3cc(CN(C)C)cc(N(CC)CCCl)c3)cc2)c1 | n | n | n | 38
CC(C)OC(=O)Nc1ccc(N=C(N)N[N+](=O)[O-])cc1 | n | n | 43 | n
C[N+]1=C(/C=C/Nc2ccccc2)C(C)(C)c2ccccc21 | x | x | x | 23 | dFosB act-2=u
CCOC(=O)[C@@H]1[C@@H]2NC(=S)N(C)[C@@]1(COCc1ccc(OC)cc1)Oc1ccccc12 | n | n | n | x
CN1CCN(c2ccc(N)cc2Cl)CC1 | n | n | n | 33
Cc1ccc(OC(=O)N(C)C[C@@H]2OCc3ccccc3-c3c(n(C)c4ccccc34)C(=O)N([C@@H](C)CO)C[C@H]2C)cc1 | n | n | x | x
COC(=O)[C@H]1[C@H](CO)[C@H]2Cn3c(ccc(-c4ccccc4F)c3=O)[C@@H]1N2Cc1ccncc1 | n | n | n | x
Cc1ccccc1-c1ccc([C@H]2[C@@H](CO)N3CCCCN(C(=O)Cc4ccccn4)C[C@@H]23)cc1 | n | n | n | x
Cc1ccc2c(c1)C1CN(C)CCC1N2C(=O)c1cccnc1Cl (centres undefined) | n | n | n | n
COC(=O)[C@@H]1[C@@H](CO)[C@@H]2Cn3c(ccc(-c4ccc(F)cc4)c3=O)[C@H]1N2C(=O)c1ccccc1F | n | n | n | x
CCN1/C(=C/C=C/C2=[N+](CC)c3ccccc3C2(C)C)C(C)(C)c2ccccc21 | n | + | n | x
CCOC(=O)c1ccc(N=Cc2c(O)n(-c3ccccc3F)c(=S)[nH]c2=O)cc1 | n | 122 | n | n
O=C(O)[C@H]1[C@H](CO)[C@H]2Cn3c(ccc(-c4ccncc4)c3=O)[C@@H]1N2C(=O)C1CCC1 | n | n | n | x
COC(=O)[C@H]1[C@H](CO)[C@H]2Cn3c(ccc(C4=CCCCC4)c3=O)[C@@H]1N2CC1CCCCC1 | n | n | x | x
O=C(Cc1ccncc1)N1CCCCN2[C@@H](CO)[C@@H](c3ccc(C#CC4(O)CCCC4)cc3)[C@@H]2C1 | n | n | n | x
CCOC(=O)[C@@H]1[C@@H]2NC(=S)N(C)[C@@]1(C)Oc1ccccc12 | n | n | n | x
CCC1CN2CCc3cc(OC)c(OC)cc3C2CC1CC1NCCc2c1[nH]c1ccc(O)cc21 (centres undefined) | n | n | n | 29
NS(=O)(=O)c1ccc(N=Cc2c(O)n(C3CCCCC3)c(=O)n(C3CCCCC3)c2=O)cc1 | x | x | x | n
CCOC(=O)c1ccc(N=Cc2c(O)n(-c3ccc(OC)cc3)c(=S)[nH]c2=O)cc1 | n | n | n | n
CCOC(=O)c1c(/N=C/c2c(O)n(-c3ccccc3F)c(=S)[nH]c2=O)sc2c1CCCC2 | x | x | x | 23
OCC(Br)CBr (centres undefined) | n | n | n | n
O=C(Cc1ccncc1)N1CCCCN2[C@H](CO)[C@H](c3ccc(-c4ccncc4)cc3)[C@@H]2C1 | n | n | n | x
CCOC(=O)[C@]12Cc3ccc(C)cc3[C@H]1N(C1CCCCC1)C(=O)c1ccccc12 | n | n | n | x
O=C(Cc1ccccn1)N1CCCCN2[C@H](CO)[C@@H](c3ccc(C#Cc4ccccc4)cc3)[C@@H]2C1 | n | n | n | x
COc1ccc2nc3oc(C(=O)N4CCC5(CC4)OCCO5)cc3cc2c1 | n | n | 44 | n
COCCO[C@H]1CC[C@@]2(C)C(=CCC3C2CC[C@@]2(C)C3CC[C@]2(C)O)C1 (some centres undefined) | 8.7 | n | n | n
O=C(Cc1cccnc1)N1CCCCN2[C@H](CO)[C@@H](c3ccc(/C=C/c4ccccc4)cc3)[C@@H]2C1 | n | n | n | x
